Data from article PMC11737066 (RSC Advances, 2025).

Assay: Parallel artificial membrane permeability assay
Format: in vitro ADME
Details: 24 h incubation at 37 °C; initial minus final donor and acceptor concentration
Outline: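 Artificial membrane made of 1% (mass fraction) lecithin in dodecane, applied to hydrophobic PVDF filter donor wells. Test compound solution was added to the donor side, and the donor/acceptor sandwich was incubated 24 h at 37 °C. Donor and acceptor concentrations were taken from maximum absorbance (scan 190–400 nm). Membrane integrity was checked with brilliant cresyl blue and lucifer yellow.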

SMILES	% of compound integrated in membrane
CCCCCCCCCCCCCCCC[n+]1ccccc1 [CPC, cetylpyridinium chloride]	≈ 97%
CCCCCCCCCCCC[N+](C)(C)Cc1ccccc1.[Br-] [BAB, dimethyldodecylbenzylammonium bromide]	≈ 97%
